High-throughput results as filed in PubChem BioAssay.
SENP1 FRET inh: blocks the human SENP1 SUMO protease catalytic domain. Q9P0U3. recombinant SENP1 catalytic domain, CyPet-SUMO1-YPet FRET cleavage. inhibition, % at 10 µM. hit rate 0.21% among 360,000;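 active = inhibition at least 30% at 10 µM, raw YFP signal under a set limit, fluorescence ratio 0.5 to 1.5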
Target sequence (Q9P0U3 419-644 limits assumed): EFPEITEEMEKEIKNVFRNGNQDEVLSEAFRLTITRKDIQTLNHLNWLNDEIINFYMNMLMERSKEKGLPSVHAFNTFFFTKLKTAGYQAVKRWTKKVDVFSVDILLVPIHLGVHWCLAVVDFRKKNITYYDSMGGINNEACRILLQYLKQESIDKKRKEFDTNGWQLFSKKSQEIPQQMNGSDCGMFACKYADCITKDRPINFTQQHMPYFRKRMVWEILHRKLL
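System: Recombinant human SENP1 catalytic domain, His6-tagged | Incubation: Enzyme reaction for 50 min at room temperature, dark | Medium: Tris pH 8 with BME, BSA, NP40 and catalase | Also added: 25 nM SUMO1 FRET substrate | Compound: 10 µM single point, 0.5% DMSO | Measured by: FRET fluorescence in CFP and YFP emission channels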
MPTP inh: blocks calcium-induced mitochondrial swelling. isolated mouse mitochondria, Ca2+ swelling absorbance, 30 min. inhibition, % at 10 µM. hit rate 1.4% among 360,000. AID 602449;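 active = inhibition of 50% or more, scaled per plate between neutral and stimulator controls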
NR3A LBD binder: modulates the human NR3A ligand-binding domain | NR3A LBD differential scanning fluorimetry, Tm shift; 0% = protein alone, 100% = glycine-bound protein | hit rate 2.5% among 340,000 | Tm shift relative to glycine control, % at 25 µM;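 active = melting temperature shift of at least 10% of the positive control shift, at one fixed dose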
EBI2 antag: antagonists of human EBI2 receptor. EBI2 beta-arrestin recruitment, luminescence, 7a,25-OHC stimulated. inhibition, % at 5 µM. hit rate 0.81% among 360,000; in the data active = inhibition above about 38%;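 note: enzyme fragment complementation signal reports receptor beta-arrestin coupling in cells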
Target sequence (P32249 whole entry, looked up, the tested form may be a part): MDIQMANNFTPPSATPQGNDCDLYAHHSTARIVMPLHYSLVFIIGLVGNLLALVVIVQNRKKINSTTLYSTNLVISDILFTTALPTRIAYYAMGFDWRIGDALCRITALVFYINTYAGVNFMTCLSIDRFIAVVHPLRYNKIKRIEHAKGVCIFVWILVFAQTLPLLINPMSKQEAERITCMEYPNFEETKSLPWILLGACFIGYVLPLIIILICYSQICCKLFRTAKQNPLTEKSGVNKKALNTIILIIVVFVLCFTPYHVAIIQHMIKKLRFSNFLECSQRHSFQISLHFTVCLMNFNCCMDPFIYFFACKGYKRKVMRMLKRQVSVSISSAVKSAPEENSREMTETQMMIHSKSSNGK
MPTP counter: mitochondrial membrane potential, counter-screen; shares compounds with MPTP inh; isolated mitochondria, Rhodamine 123 fluorescence; inhibition, % at 10 µM; hit rate 78% among 5,000; in the data active = inhibition above about 22%
MPTP abs DR: MPTP inhibition, dose response swelling confirmation; shares compounds with MPTP inh; isolated mitochondria swelling, absorbance; IC50, µM; hit rate 58% among 780; AID 651561; in the data active = IC50 below about 20 µM
MPTP counter DR: MPTP inhibitor counter-screen activity, dose response. isolated mitochondria counterscreen, fluorescence read-out. IC50, µM. shares compounds with MPTP inh. hit rate 49% among 780; in the data active = IC50 below about 80 µM
Hits are given with their value; . = inactive; / = no result shown; ! = not active in a repeat. The list is not random: actives were taken first. Their share in the collection is about 4.4%.

SMILES	SENP1 FRET inh	MPTP inh	NR3A LBD binder	EBI2 antag	MPTP counter	others
CC(=O)c1cnc2nc(SCc3ccc(Cl)cc3)nn2c1C	.	.	.	.	/
Cc1ccc(Oc2nnc(-c3cccs3)c3ccccc23)cc1C	.	.	.	.	/
O=C(Nc1cccc(S(=O)(=O)N2CCOCC2)c1)c1cn(-c2ccccc2)nc1-c1ccccc1	.	.	.	.	/
CN1CCN(C(=O)c2ccc(-c3ccccc3)cc2)CC1	.	.	.	.	/
O=S(=O)(Nc1cc(Cl)ccc1-n1cncn1)c1cc(Br)ccc1Br	.	65.8	22.5	.	92.8
Cc1c(C(=O)NC(Cc2ccccc2)c2nc3ccccc3[nH]2)cccc1[N+](=O)[O-] (centres undefined)	.	.	.	.	/
CCn1nc(C(C)C)cc1C(=O)N1CCCC(CO)(Cc2ccc(F)cc2F)C1 (centres undefined)	.	.	.	.	/
CCOc1ccc(CCNS(=O)(=O)c2cccc3nsnc23)cc1OCC	.	.	.	.	/
CC(C)c1cc(C(=O)Nc2cccc(C(F)(F)F)c2)no1	.	.	.	.	/
OC1CC2CCC(C1)N2CCCN1c2ccccc2Sc2ccc(Cl)cc21 (centres undefined)	.	76.2	.	.	.	MPTP abs DR=3.98;MPTP counter DR=73.9
Cc1cc(Br)ccc1SCC(=O)OCC(=O)Nc1ccc2[nH]c(=O)[nH]c2c1	.	.	.	.	/
CCOc1ccc(S(=O)(=O)NCCC(=O)NCCCSc2ccccc2)cc1	.	.	.	.	/
Cc1ccc(S(=O)(=O)Nc2nc(-c3ccccc3)cs2)cc1	.	.	.	.	/
N=c1c2c(-c3ccccc3)c(-c3ccccc3)n(Cc3ccccc3)c2ncn1CCCn1ccnc1	.	55.5	.	.	.
CC(C)CC1=NN2C(=N)/C(=C\c3coc4ccccc4c3=O)C(=O)N=C2S1	.	85.9	.	.	81.5
O=C(Nc1cccc(C(F)(F)F)c1)c1cc(-c2ccc(F)cc2)on1	.	66.8	.	.	.	MPTP abs DR=.;MPTP counter DR=.
CSCC[C@H](NC(=O)c1ccc(Cl)c([N+](=O)[O-])c1)c1nc2ccccc2[nH]1	.	58.7	.	.	83.0
Cc1c(C)n(CC(O)CSc2ccccc2)c2ccccc12 (centres undefined)	.	.	/	.	/
O=C(N/N=C/c1cn(-c2ccccc2)nc1-c1cccs1)c1ccccc1F	.	.	.	.	/
CC(C)C(C)NC(=O)COc1ccc(Sc2ccc(OCC(=O)NC(C)C(C)C)cc2)cc1 (centres undefined)	.	78.9	.	.	89.1
CCCc1cc(O)c2c(C)cc(=O)oc2c1	.	82	.	.	87
Cc1cc([N+](=O)[O-])ccc1NC(=O)C(C)N1CCN(c2ccccn2)CC1 (centres undefined)	.	.	.	.	/
CC(C)c1ccc(/C=N/NC(=O)c2cccc(Cl)c2)cc1	.	73.9	.	.	64.8
Cc1cc2nc3s/c(=C/c4ccc(-c5ccccc5C(=O)O)o4)c(=O)n3c2cc1C	.	.	.	.	/
CCOC(=O)N1CCN(c2ncnc3scc(-c4ccc(Cl)cc4)c23)CC1	.	.	.	.	/
SMILES	SENP1 FRET inh	MPTP inh	NR3A LBD binder	EBI2 antag	MPTP counter	others
CSc1nc(N)nc(SCC(=O)OC(C)C)c1C#N	.	.	.	.	/
N#C/C(=N\Nc1ccc(S(=O)(=O)N2CCc3ccccc32)cc1)C(N)=S	.	99.2	23.3	.	67.3
Cc1nc2c(cnn2-c2ccccc2Cl)c(=O)n1-c1ccc(N2CCC(C)CC2)cc1	.	.	.	.	/
Cn1c(=O)c2c([nH]c(OCc3ccc(Cl)cc3Cl)[n+]2Cc2ccc(F)cc2)n(C)c1=O	.	50	.	.	.	MPTP abs DR=.;MPTP counter DR=.
CC(C)(C)C1CCC2(CC1)C(C#N)=C(SCC(=O)NC1CCCCC1)NC(=O)C2C#N (centres undefined)	.	78.9	12.4	.	88.0
O=C(NC(c1ccccc1)C(Cl)Cl)c1ccccc1 (centres undefined)	.	.	.	.	/
CC(=O)c1c(C)[nH]c(C(=O)Nc2cccc(C(F)(F)F)c2)c1C	.	70.1	.	.	86.4
Cc1ccc(C(=O)NCC(=O)NCC(=O)OCc2ccc(Oc3ccc([N+](=O)[O-])cc3)cc2)cc1	.	51	.	.	52
CNC(=O)Nc1cccc(C(F)(F)F)c1	.	.	.	.	/
COc1ccc(-c2nc3ccc([N+](=O)[O-])cc3[nH]2)cc1	.	58.5	28.6	.	52.6
O=C(O)CCCN1C(=O)/C(=C\c2ccco2)SC1=S	.	.	.	.	/
OCCN1CCN(C(=S)Nc2cccc(C(F)(F)F)c2)CC1	.	94.4!	.	.	82.1
CC(=O)c1c(C)[nH]c(C(=O)OCC(=O)Nc2cc(Cl)ccc2[N+](=O)[O-])c1C	.	94.5	.	.	82.2
CN(C)CCNc1oc(COc2ccc(-c3ccccc3)cc2)nc1C#N	.	74.6	.	.	.	MPTP abs DR=5.9;MPTP counter DR=54
Cc1csc(CN(C)C(=O)c2cn(Cc3cccc4ccccc34)nn2)n1	.	.	.	.	/
Cc1nc2ccccc2n1Cc1ccc(Cl)cc1	.	93.5	.	.	95.5
O=C(Nc1ccc(Cl)cc1)Nc1ccccc1NS(=O)(=O)c1cccs1	.	82	30	.	83
COc1ccc(/C(O)=C2\C(=O)C(=O)N(c3cc(C)on3)C2c2cccc(OC)c2OC)cc1C (centres undefined)	.	.	.	.	/
O=C(N/N=C/C=C\c1ccco1)c1ccccn1	.	.	.	.	/
CNC(=S)/N=C/NOCc1ccc(Cl)cc1Cl	.	101.2	.	.	95.3
CCCN1CCN(C(=O)Nc2cccc(C(F)(F)F)c2)CC1	.	72.3	.	.	91.5
CC(=O)N1NC(=Nc2ccccc2)SC1(C)C	.	.	.	.	/
CN1CCN(c2ccc(-c3ccnn3C(=O)Nc3cccc(C(F)(F)F)c3)cc2)CC1	.	86.7	.	.	100.2
O=C(Nc1cccc(C(F)(F)F)c1)N1CCN(C(=O)Nc2cccc(C(F)(F)F)c2)CC1	.	63.6	.	.	71.0
Cc1ccc(C)c(C(=O)CN2C(=O)NC3(CCCCCC3)C2=O)c1	.	.	.	.	/
SMILES	SENP1 FRET inh	MPTP inh	NR3A LBD binder	EBI2 antag	MPTP counter	others
CC(C)(C)CC(C)(C)NCC(O)COc1ccc2c(c1)CCC2 (centres undefined)	.	95.0	.	.	.	MPTP abs DR=4.24;MPTP counter DR=48.3
C=CCc1cccc(CNc2nc3ccccc3n2CCC)c1O	.	51.6	.	.	53.3
Cc1cnc(CNC(=O)c2ccc(OC3CCN(C(=O)C4CC4)CC3)cc2)cn1	.	.	.	.	/
Fc1ccc(Nc2nnc(C(F)(F)F)s2)cc1Cl	.	75	.	.	86
CC(C)(C)c1ccc(S(=O)(=O)/N=C2\C=C(NS(=O)(=O)c3ccccc3)C(=O)c3ccccc32)cc1	.	99.3	.	.	25.1
O=C(/C(=C(\O)c1ccccc1)c1ncc[nH]1)c1ccccc1	.	.	.	.	/
Cc1ccc(CCNS(=O)(=O)c2cc3c(cc2C)NC(=O)CO3)cc1	.	.	.	.	/
O=C(Nc1ccc(Br)cc1)Nc1ccccc1F	.	80.5	.	.	90.2
